Compounds with a hit are over-represented: about 2.1% of the library has one in this group of screens.
FAS-TE inh = inhibitors of human fatty acid synthase thioesterase domain | P49327 | recombinant FAS-TE, OMFH fluorogenic substrate, fluorescence endpoint | inhibition, % at 15 µM | 360,000 tested, 0.67% active | AID 602261;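 active = compounds whose normalised, plate-corrected inhibition of enzyme fluorescence in the single-dose primary screen is 50% or more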;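 note: 0% = DMSO with enzyme and 100% = substrate without enzyme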
Runt-CBFb FRET = inhibitors of human RUNX1 Runt domain binding to CBFb | Q01196+Q13951 | Cerulean-Runt/Venus-CBFb FRET ratio 530/480, 1 h | inhibition, % at 20 µM | 220,000 tested, 0.46% active;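 active = inhibition over about 50% at 20 µM in the single-dose screen, limit read from the data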;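 note: 0% = DMSO wells and 100% = excess unlabeled CBFb competitor control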
Target sequence (Q01196 whole entry, looked up, the tested form may be a part): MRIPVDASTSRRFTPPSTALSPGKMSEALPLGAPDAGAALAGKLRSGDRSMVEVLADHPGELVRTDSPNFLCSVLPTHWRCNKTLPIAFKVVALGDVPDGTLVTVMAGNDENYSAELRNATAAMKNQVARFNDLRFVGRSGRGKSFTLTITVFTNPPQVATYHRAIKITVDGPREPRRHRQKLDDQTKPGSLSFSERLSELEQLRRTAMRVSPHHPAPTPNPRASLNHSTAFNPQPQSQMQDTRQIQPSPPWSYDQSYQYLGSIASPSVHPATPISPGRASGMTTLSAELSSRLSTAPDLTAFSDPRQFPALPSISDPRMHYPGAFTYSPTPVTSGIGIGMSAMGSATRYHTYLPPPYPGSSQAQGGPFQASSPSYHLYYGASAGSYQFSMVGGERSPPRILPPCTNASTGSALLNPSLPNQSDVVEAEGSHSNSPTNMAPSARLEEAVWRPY
Target sequence (Q13951 whole entry, looked up, the tested form may be a part): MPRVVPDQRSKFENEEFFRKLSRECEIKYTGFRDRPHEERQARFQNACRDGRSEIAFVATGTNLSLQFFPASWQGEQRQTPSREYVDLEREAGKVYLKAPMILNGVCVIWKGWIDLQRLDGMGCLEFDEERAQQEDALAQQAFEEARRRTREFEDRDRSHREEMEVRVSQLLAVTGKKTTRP
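test system = Cerulean-Runt domain fusion protein, energy donor | probe or stimulus = Venus-CBFb binding partner, 100 nM | incubation = two 1 h room-temperature incubations shielded from light | detection = fluorescence energy transfer, 422 nm excitation, 530/480 nm emission | measure = loss of energy transfer signal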
m-calpain inh = inhibitors of pig calpain II; 220,000 tested, 0.37% active; inhibition, % at 16 µM; purified calpain II, fluorogenic peptide substrate, 30 min;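 active = inhibition above about 50%, limit read from the data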
RanGTP-Impb inh = disruptors of Ran-importin-beta complex formation – biochemical, FRET, CFP-Ran, YFP-importin-beta, homogeneous, primary screen. cell-free CFP-Ran/YFP-importin-beta FRET ratio. inhibition, % (no concentration beside the values). 300,000 tested, 1.1% active;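 active = more than half of the replicate wells show a fall in the fluorescence ratio signal beyond about 16%, limit read from the data, passing the limit was not always enough; inconclusive = exactly half of the replicate wells pass the set limit; inactive = fewer than half of replicates pass the limit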;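 note: 0% = DMSO wells and 100% = Ran loaded with GDP instead of GTP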
Runt-SMMHC FRET = Runt domain-CBFb-SMMHC interaction inhibition. inhibition, % at 20 µM. Q01196+Q13951. 220,000 tested, 0.74% active. Cerulean-Runt/Venus-CBFb-SMMHC FRET ratio 530/480, 1 h;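 active = mean inhibition across duplicate retests at 20 µM reaching about 50%, limit read from the data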;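 note: 0% = DMSO wells and 100% = wells with excess untagged CBFb-SMMHC; inhibitors lower the FRET ratio by blocking Runt binding to CBFb-SMMHC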
* = called active by the depositor.

For COCCn1c(N)c(C(=O)OCc2ccccc2)c2nc3ccccc3nc21 the results were FAS-TE inh 10, Runt-CBFb FRET 17, m-calpain inh inactive, RanGTP-Impb inh 18* and Runt-SMMHC FRET 65*.
Screening Cc1ccc(S(=O)(=O)c2nnn3c2nc(N2CCOCC2)c2ccccc23)cc1 returned FAS-TE inh 37 and RanGTP-Impb inh -1.
`N=c1c(S(=O)(=O)c2ccc(Cl)cc2)cc2c(=O)n3ccccc3nc2n1C1CCCCC1` gave FAS-TE inh 65* and RanGTP-Impb inh inconclusive.
Screening CN(C)c1cccc(C(=O)OCC(=O)Nc2ccccc2-c2ccccc2)c1 returned FAS-TE inh 11, Runt-CBFb FRET 1, m-calpain inh -13, RanGTP-Impb inh 3 and Runt-SMMHC FRET 6.
CCOC(=O)c1c(NC(=O)CSc2nnc(C)s2)sc2c1CCN(C)C2 was read as FAS-TE inh -26, Runt-CBFb FRET 79*, m-calpain inh -29, RanGTP-Impb inh 27* and Runt-SMMHC FRET 135*.
CCn1c(C)cc2c(c1=O)C(c1ccccc1Br)C(C#N)=C(N)O2 (centres undefined) was read as FAS-TE inh 21, Runt-CBFb FRET 4, m-calpain inh -12, RanGTP-Impb inh 48* and Runt-SMMHC FRET 9.
For COc1cccc(N2C(=O)Nc3ccc(Br)cc3C2(O)C(=O)NCCCOC(C)C)c1 (centres undefined) the results were FAS-TE inh -6 and RanGTP-Impb inh -5.
`CN(C)c1ccnc(Oc2ccc(C(C)(C)C)cc2)c1C#N` gave FAS-TE inh 28, Runt-CBFb FRET -3, m-calpain inh 59*, RanGTP-Impb inh 0 and Runt-SMMHC FRET -3.
CCN(CC)c1ccc(/C=C(/C#N)C(=O)NCc2ccccc2)o1 was read as FAS-TE inh -45, Runt-CBFb FRET -26, m-calpain inh 10, RanGTP-Impb inh 55* and Runt-SMMHC FRET -19.
COc1cc(CNC(C)c2ccccc2)cc(Br)c1OCc1ccccc1 (centres undefined) was read as FAS-TE inh 26 and RanGTP-Impb inh -1.
For Cc1cc(=O)oc2c(CN3CC(C)OC(C)C3)c(O)c(Cl)cc12 (centres undefined) the results were FAS-TE inh -2, Runt-CBFb FRET 108*, m-calpain inh inactive, RanGTP-Impb inh 34* and Runt-SMMHC FRET 136*.
Screening Cc1ccccc1C(=O)N1CCC(C(=O)OCc2ccccc2Cl)CC1 returned FAS-TE inh 14.
For Cc1cccn2c(=O)c(/C=C(\C#N)C(=O)NC3CCS(=O)(=O)C3)c(Oc3ccccc3Cl)nc12 (centres undefined) the results were FAS-TE inh 13 and RanGTP-Impb inh 160*.
For COc1ccc(C(=O)N(CC(=O)Nc2sc(C)c(C)c2C(N)=O)C2CCCC2)cc1 the results were FAS-TE inh 2 and RanGTP-Impb inh 7.
N#Cc1c(=O)c2nc(NCc3ccccc3)ncc2n2ccccc12 was read as FAS-TE inh 39, Runt-CBFb FRET -14, m-calpain inh -493, RanGTP-Impb inh 38* and Runt-SMMHC FRET 57.
Screening CC(C)C[C@H](NC(=O)c1nc[nH]c1C(=O)NC1CCN(C(=O)OC(C)(C)C)CC1)C(=O)OC(C)(C)C returned FAS-TE inh 20, Runt-CBFb FRET -7, m-calpain inh 44, RanGTP-Impb inh 2 and Runt-SMMHC FRET -3.
`NC(=O)c1c(NC(=O)c2c(F)cccc2F)sc2c1CCN(Cc1ccccc1)C2` gave FAS-TE inh -26 and RanGTP-Impb inh 163*.
O=C(CC(=O)c1ccccc1)Nc1ccccc1C(F)(F)F was read as FAS-TE inh -1 and RanGTP-Impb inh 2.
O=S(=O)(Nc1ccc(-c2nc3cccnc3s2)cc1)c1cc(F)ccc1F was read as FAS-TE inh 1, Runt-CBFb FRET 44, m-calpain inh 13, RanGTP-Impb inh 10 and Runt-SMMHC FRET 85*.
CCOC(=O)c1c(C)[nH]c(C)c1S(=O)(=O)N1CCN(c2ccc([N+](=O)[O-])cc2)CC1 was read as FAS-TE inh 20 and RanGTP-Impb inh -2.
For CC(NC(=O)Oc1cccc2ccccc12)c1ccccc1 (centres undefined) the results were FAS-TE inh 11.
`CCOC(=O)c1c(NC(=O)Cc2ccccc2)sc2c1CCN(C)C2` gave FAS-TE inh -4 and RanGTP-Impb inh 76*.
`COc1ccc(Cn2nc(-c3ccccc3)c(N3CCCCC3)cc2=O)cc1` gave FAS-TE inh 26, Runt-CBFb FRET -7, m-calpain inh 72*, RanGTP-Impb inh 0 and Runt-SMMHC FRET -3.
For COCC(=O)/C=C1\Sc2ccccc2N1C the results were FAS-TE inh -7, Runt-CBFb FRET 11, m-calpain inh 16, RanGTP-Impb inh 3 and Runt-SMMHC FRET -3.
For O=C(NCc1ccco1)C1CCN(C(=O)c2cc3sccc3n2Cc2ccc(Cl)cc2)CC1 the results were FAS-TE inh 14, Runt-CBFb FRET -1, m-calpain inh 57*, RanGTP-Impb inh -1 and Runt-SMMHC FRET 0.
For O=C(CSc1nnc(-c2ccncc2)o1)Nc1ccccc1C(F)(F)F the results were FAS-TE inh -7 and RanGTP-Impb inh 2.
Screening O=C(OCc1c(F)cccc1Cl)c1cnc2ccccc2n1 returned FAS-TE inh 10 and RanGTP-Impb inh 2.
`Cc1ccccc1-n1c(SCC(=O)c2c(N)n(C)c(=O)n(C)c2=O)nnc1-c1cccnc1` gave FAS-TE inh -2, Runt-CBFb FRET -2, m-calpain inh -1, RanGTP-Impb inh -2 and Runt-SMMHC FRET 1.
Screening CC(C)Cn1nc(NS(=O)(=O)c2ccccc2)c2cc3ccccc3nc21 returned FAS-TE inh -5, Runt-CBFb FRET -10, m-calpain inh -16, RanGTP-Impb inh 0 and Runt-SMMHC FRET -14.
For CCCCOC(=S)NC(=O)c1sc2ccccc2c1Cl the results were FAS-TE inh 3, Runt-CBFb FRET 3, m-calpain inh -27, RanGTP-Impb inh 29* and Runt-SMMHC FRET 3.
`Nc1ccccc1-c1nc2ccccc2s1` gave FAS-TE inh 19, Runt-CBFb FRET 22, m-calpain inh inactive, RanGTP-Impb inh 5 and Runt-SMMHC FRET 55*.
`O=C(CN1CCN(S(=O)(=O)c2ccccc2)CC1)NCCc1ccccc1` gave FAS-TE inh -3 and RanGTP-Impb inh inconclusive.
For FC(F)(F)c1nc2nc(Cl)c(Cl)nc2[nH]1 the results were FAS-TE inh -8.
Screening CCOC(=O)c1nn(-c2ccc(F)cc2)c(=O)cc1OCC(=O)Nc1ccc(F)c(F)c1 returned FAS-TE inh -7 and RanGTP-Impb inh 1.
`CCOc1ccc(NC(=O)CN(C)C(=O)c2c(-c3ccccc3)noc2C)cc1OCC` gave FAS-TE inh -4.
For COc1ccc(-c2cc(NC(C)=O)c3ncc(-c4ccc(F)cc4)n3c2)cc1OC the results were FAS-TE inh 0.
Cc1cc(C(=O)COc2ccccc2C(N)=O)c(C)n1C was read as FAS-TE inh -1, Runt-CBFb FRET 0, m-calpain inh -7, RanGTP-Impb inh 2 and Runt-SMMHC FRET -5.
For COc1ccc(S(=O)(=O)N2CCN(c3nc(-c4cccnc4)nc4ccccc34)CC2)cc1 the results were FAS-TE inh 32.

Source: PubChem
